Compound activity deposited in PubChem by The Scripps Research Institute Molecular Screening Center.
Shown are actives, neighbours in structure and some others; about 1.8% of the full set was active somewhere.
TCR CD3 inh – inhibitors of human TCR-CD3 interaction, primary screen, biochemical, fluorescence, TAMRA-labeled TCR probe; T-cell receptor (TCR); 360,000 compounds, 0.37% hits; inhibition, % at 9.4 µM; in the data active means inhibition above about 19%;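 further: recombinant mutant TCR 2C K166C tagged with TAMRA read by polarization; 0% = receptor in buffer alone and 100% = receptor with positive control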
SIAE inh – human SIAE inhibitors, primary screen, biochemical, fluorescence polarization, FP-Rh probe, 1536-well HTS; SIAE FP-Rh probe binding; inhibition, % at 9.66 µM; 370,000 compounds, 0.69% hits; AID 1053197, 2014;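 active means inhibition above a cutoff: mean of compounds within the control limits plus 3 SD of those, cut at about 17% in these data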;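 further: 0% = plate median of compound wells and 100% = probe without SIAE protein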
PME-1 inh – PME-1 inhibitors via competitive probe labeling, primary screen, biochemical, fluorescence polarization, FP-Rh probe, HTS; Protein phosphatase methylesterase 1 (Homo sapiens), Q9Y570; recombinant PME-1; inhibition, % at 5.9 µM; 320,000 compounds, 0.53% hits;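 active means inhibition above the campaign mean of all compounds plus 3 SD, cut at about 26% in these data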;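 further: competitive labeling of PME-1 active site by serine hydrolase directed probe; 0% = PME-1 with DMSO and 100% = wells lacking PME-1 enzyme; inhibitors block probe labeling so polarization falls and inhibition rises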
mABHD4 FP – ABHD4 inhibitors, primary screen, biochemical, fluorescence polarization, mouse | (Lyso)-N-acylphosphatidylethanolamine lipase (Mus musculus), Q8VD66 | purified mABHD4, FP-Rh probe fluorescence polarization | inhibition, % at 8.92 µM | 370,000 compounds, 0.54% hits | AID 720543, 2013;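 active means inhibition exceeding the mean over every tested compound plus 3 SD, cut at about 30% in these data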;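 further: 0% = plate median of compound wells and 100% = S159A mutant with DMSO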
Target sequence (Q8VD66 whole entry, looked up): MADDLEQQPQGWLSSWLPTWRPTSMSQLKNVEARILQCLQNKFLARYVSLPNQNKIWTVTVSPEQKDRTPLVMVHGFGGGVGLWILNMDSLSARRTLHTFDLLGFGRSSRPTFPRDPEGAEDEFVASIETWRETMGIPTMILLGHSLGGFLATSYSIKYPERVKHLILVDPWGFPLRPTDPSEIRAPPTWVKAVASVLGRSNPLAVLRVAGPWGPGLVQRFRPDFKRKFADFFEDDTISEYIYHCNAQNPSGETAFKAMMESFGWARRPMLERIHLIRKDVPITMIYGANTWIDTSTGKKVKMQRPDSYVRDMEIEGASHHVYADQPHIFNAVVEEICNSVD
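Assay system: wild-type mouse ABHD4 protein; compound: single nominal dose of 8.92 µM, 0.89% DMSO final; schedule: 45 min + 60 min at 25 °C; measured by: FP readout, ex 525 nm / em 598 nm; evaluation: % inhibition of FP-Rh probe binding versus controls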
HTRA1 inh – HTRA1 serine protease inhibitors, primary screen, biochemical, fluorescence polarization, HTS. AID 504803, 2011. inhibition, % at 5.96 µM. recombinant HTRA1, FP-rhodamine activity-based probe. Q92743. 340,000 compounds, 0.5% hits; in the data active means inhibition above about 36%;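 further: 0% = enzyme with DMSO and 100% = wells lacking enzyme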
Fam108B counter – mouse Fam108B serine hydrolase inhibitors, primary screen, counter-screen for RBBP9 inhibitor project, biochemical, fluorescence polarization; recombinant Fam108B, FP-Rh probe fluorescence polarization; inhibition, % at 9.51 µM; 300,000 compounds, 0.33% hits;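 active means inhibition above the screen mean inhibition plus 3 SD, computed separately per campaign, cut at about 18% in these data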;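 further: inhibitors lower polarization as less probe binds the enzyme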
mABHD4 conf – ABHD4 inhibitors, retest, confirmation, biochemical, fluorescence polarization, mouse; shares compounds with mABHD4 FP; purified mABHD4, FP-Rh probe fluorescence polarization; inhibition, % at 8.92 µM; 1,800 compounds, 55% hits;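 active means mean inhibition across replicates above the hit cutoff set in the primary screen, cut at about 30% in these data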;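 further: 0% = wild-type ABHD4 with DMSO and 100% = catalytically dead S159A mutant with DMSO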
SIAE confirm – human SIAE inhibitors, retest, confirmation, biochemical, fluorescence polarization, FP-Rh probe, triplicate; shares compounds with SIAE inh; SIAE FP-Rh activity-based probe; inhibition, % at 9.66 µM; 2,300 compounds, 13% hits; AID 1117263, 2014;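 active means mean inhibition of the replicates above the hit cutoff set in the primary screen, cut at about 17% in these data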;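 further: 0% = SIAE with DMSO and probe and 100% = probe without SIAE; inhibitors lower polarization as more probe stays unbound to SIAE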
* = called active by the depositor.

How did C=C1[C@@H](C)C2[C@H](Cc3ccccc3)NC(=O)[C@]23[C@H](OC(C)=O)/C=C/[C@@](C)(O)C(=O)[C@@H](C)C/C=C/[C@H]3[C@@H]1O (some centres not stated) do in these assays?
SIAE inh: -2; mABHD4 FP: -1

Results for Cc1ccc(-n2c(=S)[nH]c3ccccc3c2=O)cc1F ?
TCR CD3 inh: 9; SIAE inh: -15; mABHD4 FP: 17; HTRA1 inh: -40

How did O=[N+]([O-])c1cc(O)c(O)c([N+](=O)[O-])c1 do in these assays?
TCR CD3 inh: 9; SIAE inh: 6; PME-1 inh: -1; mABHD4 FP: 74*; HTRA1 inh: 35; Fam108B counter: 4; mABHD4 conf: 50*

Results for C[C@]12CC[C@H]3[C@@H](CCC4=CC(=O)CC[C@@H]43)[C@@H]1CC[C@@H]2O ?
TCR CD3 inh: -4; SIAE inh: -2; mABHD4 FP: -4; HTRA1 inh: -4

What do the screens show for `CCCCCCCSc1cc(OC)c(CCN(C)C)cc1OC`?
TCR CD3 inh: 9; SIAE inh: 7; PME-1 inh: 3; mABHD4 FP: 32*; HTRA1 inh: 21; Fam108B counter: 6; mABHD4 conf: 35*

How did Cc1cccc(-c2nc3ccc(C(=O)N4CCC5(CC4)OCCO5)cc3nc2-c2cccc(C)c2)c1 do in these assays?
TCR CD3 inh: 2; SIAE inh: -7; PME-1 inh: 4; mABHD4 FP: 32*; HTRA1 inh: -35; Fam108B counter: -9; mABHD4 conf: 48*

How did C[C@H]1[C@@H](OS(=O)(=O)O)C[C@@H]2C[C@H]([C@@H](O)c3cc(=O)[nH]c(=O)[nH]3)NC3=NC[C@H]1N32 do in these assays?
HTRA1 inh: 5

How did COc1ccc2c(c1)c(C(=O)O)c(C)n2CC(C)C do in these assays?
TCR CD3 inh: 9; SIAE inh: -9; PME-1 inh: -4; mABHD4 FP: 9; HTRA1 inh: -2; Fam108B counter: 0

How did CCCCCCn1c(O)c(C=Nc2ccccc2N2CCOCC2)c(=O)[nH]c1=S do in these assays?
TCR CD3 inh: 2; SIAE inh: 0; PME-1 inh: -5; mABHD4 FP: -1; Fam108B counter: 1

How did C=C(C=O)CC1CC(O)[C@]2(C)OC3CC4OC5C[C@]6(C)O[C@]7(C)CCC8OC9C[C@]%10(C)OC%11C(C)=CC(=O)OC%11CC%10OC9C[C@@H](C)C8OC7CC6O[C@]5(C)C/C=C\C4OC3CC2O1 (some centres not stated) do in these assays?
SIAE inh: 3; mABHD4 FP: -6

Results for CCCCCN1C(=O)c2cc(OC)ccc2[C@@]2(C(=O)OCC)Cc3cc(OC)ccc3[C@@H]12 ?
TCR CD3 inh: 3; SIAE inh: -3; mABHD4 FP: -8

Results for COC(=O)C1=C(c2cccc(OCc3ccccc3)c2)C[C@@H]2CC[C@H]1N2C(=O)NCCOc1ccccc1 ?
TCR CD3 inh: -4; SIAE inh: 1; PME-1 inh: 8; mABHD4 FP: -5; HTRA1 inh: -29

Results for Cc1cc(OCC(=O)N2CCC(C(N)=O)CC2)c2c3c(c(=O)oc2c1)CCCC3 ?
TCR CD3 inh: -2; SIAE inh: 18*; PME-1 inh: -3; mABHD4 FP: -1; HTRA1 inh: -2; Fam108B counter: 2; SIAE confirm: 6

Results for COCOC1CCC2C3CCC4=CC(=O)CCC4=C3C=CC12C (configuration not stated) ?
TCR CD3 inh: 5; SIAE inh: 5; mABHD4 FP: 26; HTRA1 inh: 10

How did CCOC(=O)[C@]12Cc3cc(Cl)ccc3[C@H]1N(C1CCCCC1)C(=O)c1cc(OC)ccc12 do in these assays?
TCR CD3 inh: -3; SIAE inh: -6; mABHD4 FP: 5

What do the screens show for `OCCN(CC#CC(O)(c1ccccc1)C1CCCC1)CCO` (configuration not stated)?
TCR CD3 inh: -4; SIAE inh: 1; PME-1 inh: 2; mABHD4 FP: -5; HTRA1 inh: -3; Fam108B counter: 5

How did CCCCn1c(O)c(/C=N/N2CCOCC2)c(=O)[nH]c1=S do in these assays?
TCR CD3 inh: 4; SIAE inh: 19*; PME-1 inh: -4; mABHD4 FP: -1; HTRA1 inh: -3; Fam108B counter: 3; SIAE confirm: 2

How did O=C(N/N=C/c1c(O)n(C2CC2)c(=S)[nH]c1=O)c1ccccc1O do in these assays?
TCR CD3 inh: 11; SIAE inh: -22; PME-1 inh: 6; mABHD4 FP: 35*; HTRA1 inh: 4; Fam108B counter: 8; mABHD4 conf: 25

What do the screens show for `C[C@]12CC[C@@H]3c4ccc(O)c(O)c4CC[C@H]3[C@@H]1CC[C@@H]2O`?
TCR CD3 inh: 11; SIAE inh: -7; PME-1 inh: -12; mABHD4 FP: 30*; HTRA1 inh: 28; Fam108B counter: -1; mABHD4 conf: 19

What do the screens show for `O=[N+]([O-])c1ccc(O)c([N+](=O)[O-])c1`?
TCR CD3 inh: -9; SIAE inh: 7; PME-1 inh: -3; mABHD4 FP: -13; HTRA1 inh: -1; Fam108B counter: -1

Results for COC(=O)C1=C(c2ccc(OCc3ccccc3)cc2)C[C@@H]2CC[C@H]1N2C(=O)NCc1ccc(OC)cc1 ?
TCR CD3 inh: -2; SIAE inh: -9; mABHD4 FP: 41*; HTRA1 inh: -40; mABHD4 conf: 43*

Results for CNc1ccc2oc(C[C@H]3O[C@@]4(CC[C@H]3C)O[C@H]([C@H](C)C(=O)c3ccc[nH]3)[C@H](C)C[C@H]4C)nc2c1C(=O)O ?
TCR CD3 inh: 0; SIAE inh: 11; PME-1 inh: 0; mABHD4 FP: 30*; HTRA1 inh: 35; Fam108B counter: 1; mABHD4 conf: 19

What do the screens show for `COC(=O)C1=C(c2ccc(OCc3ccccc3)cc2)C[C@@H]2CC[C@H]1N2C(=O)NCc1ccc2c(c1)OCO2`?
TCR CD3 inh: 4; SIAE inh: 0; mABHD4 FP: 51*; HTRA1 inh: -24; mABHD4 conf: 33*
